From ChEMBL document CHEMBL1132816, “Arylacetamides as peripherally restricted kappa opioid receptor agonists” (Bioorg Med Chem Lett, 2000)

Assays:
Format in all cases: functional
Rattus norvegicus [1] = experiment: The compound was evaluated in vivo for its ability to inhibit formalin induced flinching in rats by intrapaw administration
Procedure, shortened: (§1)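 Rat formalin-induced flinching with intrapaw dosing. Read-out is % inhibition of flinching at the stated dose. Agents reaching ≥80% antagonism at 300 µg were titrated to an A50 in µg.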

Rattus norvegicus [2] = experiment: The compound was evaluated in vivo for their ability to inhibit formalin induced flinching in rats by subcutaneous administration
Procedure, shortened: (§2)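 Rat formalin-induced flinching with subcutaneous dosing, starting at 10 or 30 mg/kg. Read-out is % inhibition of flinching at the dose given, or an A50 in mg/kg from titration.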

Rattus norvegicus [3] = experiment: The compound was evaluated in vivo for sedation in rats by subcutaneous administration using Rotarod assay; conditions: sc
Procedure, shortened: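 Sedation, taken as a centrally mediated side effect, scored by rotarod performance in rats after subcutaneous dosing. Read-out is the ED50 in mg/kg.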

Rattus norvegicus [4] = experiment: The compound was evaluated in vivo for percent decrease of sedation in rats at 3 mg/kg by subcutaneous administration using Rotarod assay
Rattus norvegicus [5] = experiment: The compound was evaluated in vivo for antagonism of formalin induced financing in rats at 30 […] by subcutaneous administration; procedure, shortened: as §2
Rattus norvegicus [6] = experiment: The compound was evaluated in vivo for antagonism of formalin induced flinching in rats at 300 (microg) by intrapaw administration; procedure, shortened: as §1
Rattus norvegicus [7] = experiment: The compound was evaluated in vivo for antagonism of formalin induced […] in rats at 10 […] by subcutaneous administration; procedure, shortened: as §2
Rattus norvegicus [8] = experiment: The compound was evaluated in vivo for antagonism of formalin induced flinching in rats at 1000 (microg) by intrapaw administration; procedure, shortened: as §1

| SMILES | A50 (Rattus norvegicus [1]) [µg] | A50 (Rattus norvegicus [2]) [mg/kg] | ED50 (Rattus norvegicus [3]) [mg/kg] | also measured |
| --- | --- | --- | --- | --- |
| CN(C(=O)Cc1ccc(Cl)c(Cl)c1)[C@H](CN1CCCC1)c1ccccc1 [ICI-199,441] | 0.74 | 0.05 | 0.14 |  |
| CN(C(=O)Cc1ccccc1C(F)(F)F)[C@H](CN1CCCC1)c1ccccc1 |  | 0.54 |  | Decrease (Rattus norvegicus [4]): 71% |
| CN(C(=O)Cc1ccccc1N(S(C)(=O)=O)S(C)(=O)=O)[C@H](CN1CCCC1)c1ccccc1 | 17 |  |  | Antagonism (Rattus norvegicus [5]): 21% |
| CN(C(=O)Cc1cccc([N+](=O)[O-])c1)[C@H](CN1CCCC1)c1ccccc1 |  |  |  | Antagonism (Rattus norvegicus [6]): 95% |
| CN(C(=O)Cc1cccc(N(S(C)(=O)=O)S(C)(=O)=O)c1)[C@H](CN1CCCC1)c1ccccc1 |  |  |  | Antagonism (Rattus norvegicus [6]): 91%; Antagonism (Rattus norvegicus [7]): 15% |
| CN(C(=O)Cc1ccccc1[N+](=O)[O-])[C@H](CN1CCCC1)c1ccccc1 | 29 |  |  |  |
| CN(C(=O)Cc1cccc(C(F)(F)F)c1)[C@H](CN1CCCC1)c1ccccc1 |  | 0.02 | 0.18 |  |
| CN(C(=O)Cc1ccc(Cl)c(Cl)c1[N+](=O)[O-])[C@H](CN1CCCC1)c1ccccc1 | 5.3 | 0.24 | 0.97 |  |
| CN(C(=O)Cc1ccccc1N)[C@H](CN1CCCC1)c1ccccc1 | 65 | 1.5 | 8.9 |  |
| CN(C(=O)Cc1ccc(Cl)c(Cl)c1N(S(C)(=O)=O)S(C)(=O)=O)[C@H](CN1CCCC1)c1ccccc1 | 28 |  |  |  |
| CN(C(=O)Cc1ccc(N(S(C)(=O)=O)S(C)(=O)=O)cc1)[C@H](CN1CCCC1)c1ccccc1 |  |  |  | Antagonism (Rattus norvegicus [8]): 95%; Antagonism (Rattus norvegicus [5]): 30% |
| CN(C(=O)Cc1ccc(Cl)c(Cl)c1N)[C@H](CN1CCCC1)c1ccccc1 | 7 |  |  |  |
| CN(C(=O)Cc1ccc(N)cc1)[C@H](CN1CCCC1)c1ccccc1 |  |  |  | Antagonism (Rattus norvegicus [6]): 52% |
| CN(C(=O)Cc1ccc(C(F)(F)F)cc1)[C@H](CN1CCCC1)c1ccccc1 | 0.82 | 0.009 | 0.12 |  |
| CN(C(=O)Cc1cccc(N)c1)[C@H](CN1CCCC1)c1ccccc1 |  |  |  | Antagonism (Rattus norvegicus [6]): 58% |
